This is a sample that favours compounds with a hit; in the whole collection about 3.1% have one here.
S100A4 inh HTS: inhibitors of S100A4-myosin IIA peptide binding, primary screen, biochemical, fluorescence polarization, TAMRA-MyoIIA peptide; inhibition, % at 10.7 µM; Protein S100-A4 (Homo sapiens), P26447; actives 0.14% (n = 360,000);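 active means mean inhibition of at least 70% across replicates, with every replicate also reaching that level; inconclusive means mean inhibition reaches 70% but some replicates fall short; inactive means mean inhibition below 70%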
Target sequence (P26447 whole entry, looked up): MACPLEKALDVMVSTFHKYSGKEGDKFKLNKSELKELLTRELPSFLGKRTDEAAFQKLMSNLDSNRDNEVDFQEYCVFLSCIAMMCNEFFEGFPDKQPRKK
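System – human S100A4 monomer protein, biochemical binding assay · Buffer or medium – Calcium-containing HEPES buffer, pH 7.2 · Timing – 5 min between mix addition and reading · Also added – TAMRA-labelled myosin IIA heavy-chain peptide probe, 5 nM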
CFTR F508del cor: F508del CFTR correction, initial screen, CFBE line, single point; activity (quench increase), % at 7.58 µM; actives 0.36% (n = 350,000); CFBE cells, YFP halide quenching; stimulated with forskolin plus potentiator P3; % fluorescence drop versus neutral controls;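 active means mean added fluorescence quench of at least 8% versus neutral control, with both replicates also reaching 8%; inconclusive means only one of the mean or replicate conditions met; inactive means mean below 8% and not both replicates reaching 8%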;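 further: cells transiently co-express mutant CFTR-F508del with the halide-sensitive YFP; corrector assay measuring rescue of mutant channel to the surface after 24 h compound exposure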
SIRT5 inh: SIRT5 desuccinylase inhibitors, primary screen, biochemical, fluorescence imaging, single point, set 5; NAD-dependent protein deacylase sirtuin-5, mitochondrial (Homo sapiens), Q9NXA8; Purified SirT5, succinyl-peptide AMC, trypsin-coupled fluorescence; inhibition, % at 15 µM; actives 1.1% (n = 330,000); AID 652115, 2013; in the data active means inhibition above about 15%; inconclusive means no clear call, values can overlap the other calls
Target sequence (Q9NXA8 whole entry, looked up): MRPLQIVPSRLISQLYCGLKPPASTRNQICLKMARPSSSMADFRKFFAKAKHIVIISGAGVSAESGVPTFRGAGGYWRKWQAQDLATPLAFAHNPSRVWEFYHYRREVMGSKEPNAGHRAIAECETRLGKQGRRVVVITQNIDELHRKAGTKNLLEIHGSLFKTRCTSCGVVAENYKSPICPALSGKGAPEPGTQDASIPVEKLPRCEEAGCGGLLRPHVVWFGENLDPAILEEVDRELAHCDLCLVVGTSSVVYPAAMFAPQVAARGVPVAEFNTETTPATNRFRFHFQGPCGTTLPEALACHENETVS
rRNA inh HTS: reduced GFP signal of wild-type E. coli, primary screen, bacterial rRNA inhibitor project, GFP/RFP fluorescence, OD600, single point. E. coli WT GFP vs humanized-ribosome RFP mutants, 24 h; active compounds read low; DMSO median 0, no signal -100. GFP signal change (wild-type ribosome), % (concentration not given with the values). AID 720706, 2013. actives 1.6% (n = 350,000);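 active means significant combined selectivity score with lowered wild-type GFP, culture density cut under 30%, mutant RFP and density less affected; inactive means any of these conditions unmet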
ERAP1 inh: human ERAP1 aminopeptidase inhibitors, primary screen, biochemical, single point, plate reader | Endoplasmic reticulum aminopeptidase 1 (Homo sapiens), Q9NZ08 | recombinant ERAP1, Leu-AMC fluorescence, 60 min | inhibition, % at 10.7 µM | actives 0.15% (n = 340,000) | AID 652197, 2013;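 active means mean replicate inhibition of at least 30%, or all replicates individually reaching that 30% level; inactive means mean below 30% and not every replicate reaching it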;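 further: 0% = neutral control wells and 100% = L-leucinethiol positive control wells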
AID977621: growth inhibition of wild-type GFP E. coli, dose response, H69 mutant RFP, cherry-pick | AID 977621, 2014 | shares compounds with rRNA inh HTS | 1,900 tested, under 10 active | activity change, negative = inhibition at 50 µM | E. coli wild-type GFP strain growth, fluorescence, 24 h;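 active means Wild-type ribosome reporter drop at least double the humanized mutant ribosome reporter drop, growth loss under a set limit; inconclusive means no clear call, values can overlap the other calls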;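 further: wild-type GFP and H69 mutant RFP strains grown together 50/50 in each well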
AID977628: E. coli growth inhibition, wild-type GFP versus h24 humanized RFP strain, dose response, h24 mutant RFP vs wild-type GFP, cherry-pick; shares compounds with rRNA inh HTS; E. coli WT GFP strain growth, fluorescence, 24 h; activity change, negative = inhibition at 50 µM; 1,900 tested, under 10 active; AID 977628, 2014;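 active means compound lowering the normal-ribosome reporter at least twice as much as the humanized-ribosome reporter, growth loss under a set limit; inconclusive means no clear call, values can overlap the other calls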;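 further: wild-type GFP and h24 humanized RFP strains co-cultured 1 to 1 per well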
* = called active by the depositor; ? = inconclusive; . = not tested or not shown.

SMILES	S100A4 inh HTS	CFTR F508del cor	SIRT5 inh	rRNA inh HTS	ERAP1 inh	AID977621	AID977628
O=C(CSc1nc(C2CC2)nc2ccccc12)Nc1ccccc1N1CCOCC1	2	1	-2	-17*	1	-6.2	-7.3
CC(C)C(=O)Nc1ccc2c(c1)C(=O)N(C)[C@@H]1CC[C@@H](CC(=O)O)O[C@@H]1CO2	8	-1	-5	-2	1	.	.
FC(F)Oc1ccc(NC(=S)NCc2nc3ccccc3[nH]2)cc1	-2	-2	1	-17	-2	.	.
COc1ccc(OC)c(N(CC(=O)Nc2ccccc2F)S(=O)(=O)c2ccccc2)c1	0	0	0	-24*	-1	-11	.
O=C(Cn1c(C(=O)NCc2ccco2)cc2sccc21)c1ccccc1	2	-1	-1	-23*	-5	-21	?
CC1CC(Nc2ccccc2)c2ccccc2N1C(=O)c1ccncc1 (stereo unspecified)	1	-2	-7	1	-1	.	.
COc1cccc(NC(=O)c2ccc(NCCCN3CCC(C)CC3)c([N+](=O)[O-])c2)c1	7	-1	-1	-25*	0	-3.5	?
COc1ccc(C2/C=C\CN(CC3CC3)CC(=O)N2Cc2ccc(F)cc2)cc1 (stereo unspecified)	-3	-2	3	-1	1	.	.
Cc1ccc(-c2ccc3c(c2)O[C@@H](CN(C)Cc2cccc(C(=O)O)c2)[C@H](C)CN([C@@H](C)CO)S3(=O)=O)cc1	1	4	6	-18*	1	.	?
C[C@@H]1CN([C@@H](C)CO)C(=O)c2cc(NC(=O)C3CC3)ccc2O[C@H]1CN(C)C(=O)Nc1ccc(C(F)(F)F)cc1	4	3	0	-29*	1	-18	-13
O=C(NCc1cccs1)c1ccc(Cl)c(S(=O)(=O)N2CCCC2)c1	-1	-2	1	-19*	-3	.	0.26
C/C=C/c1cnc2c(c1)C(=O)N([C@H](C)CO)C[C@H](C)[C@@H](CN(C)C(=O)Nc1ccc(OC)cc1)O2	-1	-1	7	2	0	.	.
Cc1ccc(S(=O)(=O)Nc2ccc3c(c2)C(=O)N([C@@H](C)CO)C[C@@H](C)[C@H](CN(C)Cc2ccc(C(F)(F)F)cc2)OCCCC[C@H](C)O3)cc1	29	2	11	2	0	.	.
CCOc1ccc(NS(=O)(=O)c2ccc(C(=O)N3CCCCC3)cc2)cc1	-6	2	-2	-6	0	.	.
O=C(CCn1c(=O)oc2ccccc21)N(Cc1ccccc1)c1ccccc1	4	-1	-3	-23	4	.	.
COc1ccc(C(=O)c2c(C)oc3ccc(O)cc23)cc1	-1	1	3	-22*	-5	-17	.
CN(C)CCCNC(=O)C[C@@H]1CC[C@H]2[C@@H](COC[C@H](O)CN2CC2CCCCC2)O1	1	1	6	-1	0	.	.
CN1CCN(C(=O)c2cc3sc4ccccc4c3s2)CC1	-1	0	-5	-24*	-2	.	?
Cc1noc(C)c1S(=O)(=O)Nc1ccc2c(c1)C(=O)N([C@H](C)CO)C[C@@H](C)[C@H](CN(C)S(=O)(=O)c1ccc(F)cc1)OCCCC[C@@H](C)O2	-21	-2	1	-1	1	.	.
CC=Cc1ccc2n(c1=O)C[C@@H]1[C@@H](CO)[C@H](C(=O)N[C@H](C)c3ccccc3)[C@H]2N1Cc1ccccc1 (mixture of isomers)	16	-1	-13	-1	2	.	.
COc1cc(CCCN2C(=O)C(=O)NC[C@@H]2Cc2ccc(O)cc2)cc(OC)c1OC	7	1	-2	12	1	.	.
CO[C@@H]1CC[C@H]2CCOc3c(C#N)cccc3C(=O)N(C)C[C@@H](OC)[C@@H](C)C(=O)N(C)C[C@H]1O2	15	.	-6	-3	-6	.	.
Cc1ccc(S(=O)(=O)N[C@H]2CC[C@H](CCNC(=O)C3CCOCC3)O[C@@H]2CO)cc1	2	2	-1	1	4	.	.
O=C(CSc1ccccc1)NCCCc1ccccc1	0	-4	-1	-23*	-2	-5.6	?
CCC(=O)Nc1ccc2c(c1)C(=O)N(C)C[C@H](OC)[C@H](C)CN[C@@H](C)CO2	-1	-1	-13	3	3	.	.
SMILES	S100A4 inh HTS	CFTR F508del cor	SIRT5 inh	rRNA inh HTS	ERAP1 inh	AID977621	AID977628
C[C@@H]1CN([C@@H](C)CO)C(=O)c2cc(NC(=O)Cn3cnnn3)ccc2O[C@@H]1CN(C)C(=O)Nc1ccccc1	-10	2	-6	4	2	.	.
O=[N+]([O-])c1ccc(-c2ccn[nH]2)o1	-7	.	-1	-57	10	.	.
CCCCCCCNC(=O)C1(CC2CC(c3ccccc3)=NO2)CCN(C(=O)OC(C)(C)C)CC1 (stereo unspecified)	-7	0	17*	10	-1	.	.
C#CCOc1nc(Nc2cccc([N+](=O)[O-])c2)nc(OCC#C)n1	6	.	3	-18*	-7	-11	-2.5
CCCC(=O)N1CC2(CN(Cc3nccs3)C2)c2c([nH]c3cc(OC)ccc23)[C@@H]1CO	-1	-1	2	4	1	.	.
CC[n+]1c(C)cc2c(sc3ccccc32)c1C	-3	-3	-1	-22*	20	-8.4	-10
CSc1nc2ccc(NS(=O)(=O)c3ccc([N+](=O)[O-])cc3)cc2s1	-4	-35	-1	-22*	-3	-14	-7.9
CC(C)CNc1nc(S(=O)(=O)c2ccccc2)c(Cl)s1	1	-1	0	-40*	-2	?	-9.2
COC(=O)C[C@H]1C[C@H]2c3cc(NC(=O)c4ccc5c(c4)OCO5)ccc3O[C@H]2[C@@H](CO)O1	-5	0	1	-4	1	.	.
CCOC(=O)c1sc(Nc2cccc(Cl)c2)nc1C	-9	4	1	-23*	4	-9.1	2.7
COc1ccc(OC2C(=O)N(Cc3ccc4c(c3)OCO4)C2c2sccc2C)cc1 (stereo unspecified)	2	0	-2	-22*	-1	-13	.
OC[C@@H]1[C@@H](c2ccc(C#Cc3ccccc3)cc2)[C@@H]2CN(Cc3cncnc3)CCCCN12	10	-1	-1	-20	-1	.	.
COc1ccc(-c2noc(CCCC(=O)N3CCOCC3)n2)cc1	2	3	-1	18	-8	.	.
